Source: ChEMBL document CHEMBL3351726 (J Med Chem, 2014)
Residues, ends and D or L forms follow the SMILES beside them.

What was measured:
[1] = Retention time of the compound measured over 30 mins at flow rate of 1 mL/min by HPLC; type: physicochemical; conditions: 0.5 h
Procedure, shortened: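 Reversed-phase analytical HPLC or LC−MS on a SymmetryShield RP18 column (5 μm, 4.6 × 150 mm). Gradient 10−60% B over 30 min at 1 mL/min; A = 0.1% TFA in water, B = 0.1% TFA in acetonitrile.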

HEK293 = test: Selectivity ratio of IC50 for rat Nav1.2 expressed in HEK-293 cells to IC50 for human Nav1.7 expressed in HEK-293 cells; type: cell-based
[2] = Retention time of the compound measured over 15 mins at flow rate of 1 mL/min by HPLC

SMILES	Retention_time [1] [min]	Ratio IC50 (HEK293)	Retention_time [2] [min]
CSCC[C@@H]1NC(=O)[C@H](Cc2c[nH]c3ccccc23)NC(=O)[C@H](CCCCN)NC(=O)[C@H](CCC(N)=O)NC(=O)[C@@H](NC(=O)[C@@H](N)Cc2ccc(O)cc2)CSSC[C@@H]2NC(=O)[C@@H]3CSSC[C@@H](C(=O)N[C@@H](CCCCN)C(=O)N[C@@H](CCCCN)C(=O)N[C@@H](CCCCN)C(=O)N[C@@H](CC(C)C)C(=O)N[C@@H](Cc4c[nH]c5ccccc45)C(=O)O)NC(=O)[C@H](Cc4c[nH]c5ccccc45)NC(=O)[C@H](CC(C)C)NC(=O)[C@H](CCCNC(=N)N)NC(=O)[C@H](CSSC[C@H](NC(=O)[C@H]([C@@H](C)O)NC(=O)[C@H](Cc4c[nH]c5ccccc45)NC1=O)C(=O)N[C@@H](CC(=O)O)C(=O)N[C@@H](CO)C(=O)N[C@@H](CCC(=O)O)C(=O)N[C@@H](CCCNC(=N)N)C(=O)N[C@@H](CCCCN)C(=O)N3)NC(=O)[C@H](C(C)C)NC(=O)[C@H](CC(C)C)NC(=O)CNC(=O)[C@H](CCC(=O)O)NC2=O	15.44	26	9.87
CC[C@H](C)[C@H](NC(=O)[C@@H](NC(=O)[C@H](CCCCN)NC(=O)[C@H](CCCCN)NC(=O)[C@@H]1CSSC[C@@H]2NC(=O)[C@H](CCCCN)NC(=O)[C@H](CCCNC(=N)N)NC(=O)[C@H](CCC(=O)O)NC(=O)[C@H](CO)NC(=O)[C@H](CC(=O)O)NC(=O)[C@@H]3CSSC[C@H](NC(=O)[C@H](C(C)C)NC(=O)[C@H](CCSC)NC(=O)CNC(=O)[C@H](CCC(=O)O)NC(=O)[C@H](CSSC[C@H](NC(=O)[C@@H](N)Cc4ccc(O)cc4)C(=O)N[C@@H](CCC(N)=O)C(=O)N[C@@H](CCCCN)C(=O)N[C@@H](Cc4c[nH]c5ccccc45)C(=O)N[C@@H](CCSC)C(=O)N[C@@H](Cc4c[nH]c5ccccc45)C(=O)N[C@@H]([C@@H](C)O)C(=O)N3)NC2=O)C(=O)N[C@@H](CCCNC(=N)N)C(=O)N[C@@H](CC(C)C)C(=O)N[C@@H](Cc2c[nH]c3ccccc23)C(=O)N1)[C@@H](C)CC)C(=O)O	18.47	2	9.44
CC[C@H](C)[C@H](NC(=O)[C@H](CCCCN)NC(=O)[C@H](CCCCN)NC(=O)[C@@H]1CSSC[C@@H]2NC(=O)[C@H](CCCCN)NC(=O)[C@H](CCCNC(=N)N)NC(=O)[C@H](C)NC(=O)[C@H](CO)NC(=O)[C@H](CC(=O)O)NC(=O)[C@@H]3CSSC[C@H](NC(=O)[C@H](C(C)C)NC(=O)[C@H](CC(C)C)NC(=O)CNC(=O)[C@H](CCC(=O)O)NC(=O)[C@H](CSSC[C@H](NC(=O)[C@@H](N)Cc4ccc(O)cc4)C(=O)N[C@@H](CCC(N)=O)C(=O)N[C@@H](CCCCN)C(=O)N[C@@H](Cc4c[nH]c5ccccc45)C(=O)N[C@@H](CCSC)C(=O)N[C@@H](Cc4c[nH]c5ccccc45)C(=O)N[C@@H]([C@@H](C)O)C(=O)N3)NC2=O)C(=O)N[C@@H](CCCNC(=N)N)C(=O)N[C@@H](CC(C)C)C(=O)N[C@@H](Cc2c[nH]c3ccccc23)C(=O)N1)C(=O)N[C@H](C(=O)N[C@@H](Cc1c[nH]c2ccccc12)C(=O)O)[C@@H](C)CC (HELM PEPTIDE1{Y.C.Q.K.W.M.W.T.C.D.S.A.R.K.C.C.E.G.L.V.C.R.L.W.C.K.K.I.I.W}$PEPTIDE1,PEPTIDE1,2:R3-16:R3|PEPTIDE1,PEPTIDE1,9:R3-21:R3|PEPTIDE1,PEPTIDE1,15:R3-25:R3$$$V2.0)	15.83	9	9.29
[H][C@]12CSSC[C@@H](C(=O)N[C@@H](CCCCN)C(=O)N[C@@H](CCCCN)C(=O)N[C@H](C(=O)N[C@@H](CC(C)C)C(=O)N[C@@H](Cc3c[nH]c4ccccc34)C(=O)O)[C@@H](C)CC)NC(=O)[C@H](Cc3c[nH]c4ccccc34)NC(=O)[C@H](CC(C)C)NC(=O)[C@H](CCCNC(=N)N)NC(=O)[C@]3([H])CSSC[C@]([H])(NC(=O)[C@]([H])([C@@H](C)O)NC(=O)[C@H](Cc4c[nH]c5ccccc45)NC(=O)[C@H](CCSC)NC(=O)[C@H](Cc4c[nH]c5ccccc45)NC(=O)[C@H](CCCCN)NC(=O)[C@H](CCC(N)=O)NC(=O)[C@@H](NC(=O)[C@@H](N)Cc4ccc(O)cc4)CSSC[C@]([H])(NC1=O)C(=O)N[C@@H](CCC(=O)O)C(=O)NCC(=O)N[C@@H](CC(C)C)C(=O)N[C@@H](C(C)C)C(=O)N3)C(=O)N[C@@H](CC(=O)O)C(=O)N[C@@H](CO)C(=O)N[C@@H](C)C(=O)N[C@@H](CCCNC(=N)N)C(=O)N[C@@H](CCCCN)C(=O)N2 (HELM PEPTIDE1{Y.C.Q.K.W.M.W.T.C.D.S.A.R.K.C.C.E.G.L.V.C.R.L.W.C.K.K.I.L.W}$PEPTIDE1,PEPTIDE1,2:R3-16:R3|PEPTIDE1,PEPTIDE1,9:R3-21:R3|PEPTIDE1,PEPTIDE1,15:R3-25:R3$$$V2.0)	15.95	20	9.54
[H][C@]12CSSC[C@@H](C(=O)N[C@@H](CCCCN)C(=O)N[C@@H](CCCCN)C(=O)N[C@@H](CCCCN)C(=O)N[C@H](C(=O)N[C@@H](CC(C)C)C(=O)N[C@@H](Cc3c[nH]c4ccccc34)C(=O)O)[C@@H](C)CC)NC(=O)[C@H](Cc3c[nH]c4ccccc34)NC(=O)[C@H](CC(C)C)NC(=O)[C@H](CCCNC(=N)N)NC(=O)[C@]3([H])CSSC[C@]([H])(NC(=O)[C@]([H])([C@@H](C)O)NC(=O)[C@H](Cc4c[nH]c5ccccc45)NC(=O)[C@H](CCSC)NC(=O)[C@H](Cc4c[nH]c5ccccc45)NC(=O)[C@H](CCCCN)NC(=O)[C@H](CCC(N)=O)NC(=O)[C@@H](NC(=O)[C@@H](N)Cc4ccc(O)cc4)CSSC[C@]([H])(NC1=O)C(=O)N[C@@H](CCC(=O)O)C(=O)NCC(=O)N[C@@H](CC(C)C)C(=O)N[C@@H](C(C)C)C(=O)N3)C(=O)N[C@@H](CC(=O)O)C(=O)N[C@@H](CO)C(=O)N[C@@H](C)C(=O)N[C@@H](CCCNC(=N)N)C(=O)N[C@@H](CCCCN)C(=O)N2 (HELM PEPTIDE1{Y.C.Q.K.W.M.W.T.C.D.S.A.R.K.C.C.E.G.L.V.C.R.L.W.C.K.K.K.I.L.W}$PEPTIDE1,PEPTIDE1,2:R3-16:R3|PEPTIDE1,PEPTIDE1,9:R3-21:R3|PEPTIDE1,PEPTIDE1,15:R3-25:R3$$$V2.0)	15.88	33	9.05
[H][C@]12CSSC[C@@H](C(=O)N[C@@H](CCCCN)C(=O)N[C@@H](CCCCN)C(=O)N[C@@H](CCCCN)C(=O)N[C@@H](CC(C)C)C(=O)N[C@@H](Cc3c[nH]c4ccccc34)C(=O)O)NC(=O)[C@H](Cc3c[nH]c4ccccc34)NC(=O)[C@H](CC(C)C)NC(=O)[C@H](CCCNC(=N)N)NC(=O)[C@]3([H])CSSC[C@]([H])(NC(=O)[C@]([H])([C@@H](C)O)NC(=O)[C@H](Cc4c[nH]c5ccccc45)NC(=O)[C@H](CCSC)NC(=O)[C@H](Cc4c[nH]c5ccccc45)NC(=O)[C@H](CCCCN)NC(=O)[C@H](CCC(N)=O)NC(=O)[C@@H](NC(=O)[C@@H](N)Cc4ccc(O)cc4)CSSC[C@]([H])(NC1=O)C(=O)N[C@@H](CCC(=O)O)C(=O)NCC(=O)N[C@@H](CC(C)C)C(=O)N[C@@H](C(C)C)C(=O)N3)C(=O)N[C@@H](CC(=O)O)C(=O)N[C@@H](CO)C(=O)N[C@@H](C)C(=O)N[C@@H](CCCNC(=N)N)C(=O)N[C@@H](CCCCN)C(=O)N2 (HELM PEPTIDE1{Y.C.Q.K.W.M.W.T.C.D.S.A.R.K.C.C.E.G.L.V.C.R.L.W.C.K.K.K.L.W}$PEPTIDE1,PEPTIDE1,2:R3-16:R3|PEPTIDE1,PEPTIDE1,9:R3-21:R3|PEPTIDE1,PEPTIDE1,15:R3-25:R3$$$V2.0)	16.59	24	9.86
